# Results published in publication PMC10413622 (Nuclear medicine and biology, 2022).
# Entries after “also recorded” stand apart in the source; their conditions may differ.
# Legend:
# [1] = Microsome stability assay; type: in vitro ADME, mouse; conditions: 1 μM test compound, NADPH, 37 °C
# Method in brief: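 Mouse liver microsomes in 100 mM K₃PO₄ pH 7.4 with 10 mM MgCl₂ and 1 μM test compound were pre-incubated 10 min at 37 °C. Reactions were started with 1 mM NADPH. They were quenched at 0, 10, 20 and 40 min with stop solution in acetonitrile, centrifuged at 4000g for 20 min, diluted in 0.1% formic acid and quantified by LC-MS/MS.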
# [2] = determined at pH 6.8; cited from earlier work
# Caco-2 cells = assay: Caco-2 permeability assay; type: in vitro ADME; conditions: 10 μM, pH 7.4, 2 h
# Method in brief: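 Caco-2 cells grown in DMEM under 5% CO₂, seeded at 5 × 10⁵/well on polycarbonate filter inserts and differentiated 21 ± 4 days. Test compound at 10 μM final in HBSS with 25 mM HEPES, pH 7.4, 37 °C, added donor side. A→B and B→A runs were done with and without elacridar. Receiver was sampled over 2 h and donor at 0 and 2 h, then analysed by LC-MS/MS. Papp = […]/(A × C₀,donor) × 10⁶.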
# P2Y12R = conditions: read-out: IC50 (affinity); cited from earlier work
# [3] = system: other purinergic receptors; conditions: cited from earlier work
# [4] = In vitro human plasma stability of radiotracer; type: in vitro ADME; conditions: 37 °C, HPLC
# Method in brief: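 Formulated radiotracer (46 μCi) was mixed into human plasma, with aliquots held at 37 °C. Aliquots were quenched at 0, 5, 15, 30 and 60 min with ice-cold MeCN and centrifuged at 12,500g for 10 min. Supernatant went to radio-HPLC (C18, 70–95% MeCN with 0.1% TFA over 15 min). Controls of tracer without plasma were run at 0 and 60 min.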
# [5] = MicroPET imaging in rhesus macaque; type: in vivo; conditions: rhesus macaque n = 1, i.v. bolus, 60 min dynamic scan
# Method in brief: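 One mature female rhesus monkey (9.36 kg) was anaesthetised with Telazol, intubated, and maintained on isoflurane, with a hind-limb venous catheter and head secured. Tracer 4.90 mCi was given as a bolus over 1 min. The brain was imaged for 60 min (5×1, 2×2.5, 2×5, 4×10 min frames), with attenuation and scatter correction and 3D MAP reconstruction. A whole-brain volumetric ROI drawn on the summed image gave the TAC.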
# [6] = mouse, in vivo, 1 h
# [7] = Stability of radiotracer in formulation; type: physicochemical
# [8] = Dynamic PET/CT imaging in mice; type: in vivo, mouse
# Method in brief: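 Subjects were female C57BL/6 wild-type mice aged 3 months and one male P2Y12R total-KO mouse (C57BL/6 background, 11 months), under isoflurane (2–3.5% induction, 1–2.5% maintenance). Tracer was given by tail vein at 300 μCi, formulated in saline with 10% ethanol. Imaging was 60 min list-mode dynamic PET (4×15 s, 4×1 min, 11×5 min), OSEM-3D with scatter and attenuation correction, then CT. ROIs were applied to dynamic data to give TACs in %ID/g.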
# [9] = mice, i.v., 5 min post injection
SMILES,half-life in mouse liver microsomes [1],logD [2],Caco-2 efflux ratio BA/AB (Caco-2 cells),Caco-2 apparent permeability AB (Caco-2 cells; A→B),IC50 (P2Y12R),selectivity for P2Y12R over other purinergic receptors [3],loss of parent / radio-metabolites in human plasma ([4]; 0-60 min incubation),intact tracer after incubation in human serum ([4]; 60 min incubation),peak brain uptake (PET) [5],"ex vivo biodistribution, blood [6]","ex vivo biodistribution, brain [6]","ex vivo biodistribution, liver [6]",intact tracer after incubation in formulation ([7]; 90 min in formulation (saline with 10% ethanol)),time stable in formulation and resistant to radiolysis ([7]; post end-of-synthesis),"CNS uptake in P2Y12R knockout mouse (PET) ([8]; P2Y12R total KO male mouse n = 1, 60 min dynamic scan)","brain uptake (PET) [8, 9]","liver uptake (PET) [8, 9]","brain peak uptake (PET) ([8]; naïve wild-type mice n = 3, i.v., 15 s post injection)"
CCOC(=O)c1cc(C#N)c(N2CCC(C(=O)NS(=O)(=O)Cc3ccccc3)CC2)nc1C [AZD1283],37 min,2.8,5.3,4.48,11 nM,selective for P2Y12R over other purinergic receptors,,,,,,,,,,,,
CCOC(=O)c1cc([11C]#N)c(N2CCC(C(=O)NS(=O)(=O)Cc3ccccc3)CC2)nc1C [[^11C]AZD1283],,,,,,,no loss of parent or detection of radio-metabolites; also recorded: no loss of parent tracer or appearance of radio-metabolites,> 99%,0.37 SUV,0.9% ± 0.40 %ID/g,0.02% ± 0.01 %ID/g,106 ± 29.70 %ID/g,> 99%,> 90 min,no CNS uptake,0.55 ± 0.37 %ID/g,58.28 ± 18.75 %ID/g,3.46 ± 2.0 %ID/g
